# High-throughput results (PubChem)
# b-catenin transl: modulators of beta-catenin nuclear translocation, primary screen, imaging, HeLa cells, immunofluorescence, high-content | 0.3% of 190,000 active | nuclear translocation activity, % at 5 µM;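 active = nuclear translocation activity above 50% at 5 µM, with a well cell count of 50 or more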;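 also: per-cell ratio of nuclear to cytoplasmic median beta-catenin stain intensity; plate controls were DMSO negative control for no effect and GSK-3 inhibitor IX positive control for full effect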
#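 System: HeLa cells, endogenous beta-catenin; compound dosing: 5 µM primary single dose, 0.1% DMSO, 0.02–20 µM confirmation series; incubation: 24 h compound exposure at 37°C, 5% CO2; signal: beta-catenin immunofluorescence imaging with DAPI; evaluation: % activation, nuclear-to-cytoplasmic median beta-catenin signal ratio per cell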
# MT stabilizer: microtubule stabilizers in HeLa cells, primary screen, imaging, high-content imaging; HeLa tubulin immunostaining HCS, 24 h; share of cells brighter than vehicle mean+2SD; % tubulin-high responders, % at 10 µM; 0.83% of 200,000 active; AID 2205, 2009;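 active = plate Z-score above 3 for both tubulin-high and condensed-nucleus cell shares, with cell loss under 80%, at 10 µM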;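 also: anti alpha tubulin signal scored within the nucleus-defined area of each cell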
# APP transl inh: inhibitors of APP translation via 5'UTR reporter, primary screen, APP 5'UTR luciferase, SH-SY5Y cells | 0.82% of 190,000 active | AID 1285, 2008 | inhibition, % at 2 µM | SH-SY5Y APP 5'UTR-luciferase reporter, luminescence;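 active = inhibition above a set limit, derived from the sample mean plus 3 SD, cut at about 45% in these data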
# Ba/F3 V617F tox: reduced viability of JAK2V617F-dependent Ba/F3 cells, primary screen, JAK2V617F inhibitor project, cell-based, Ba/F3 EpoR-JAK2V617F, luminescence; inhibition, % at 5.6 µM; 1.1% of 220,000 active; ATP luminescence; AID 1446, 2008;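 active = inhibition above the campaign mean plus 3 SD over all tested compounds, cut at about 24% in these data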;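 also: cytokine-independent growth of Ba/F3 cells driven by EpoR plus mutant JAK2; 0% = DMSO-treated cells and 100% = JAK inhibitor I control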
# BaF3 tox: parental Ba/F3 cell viability inhibition, counter-screen for JAK2V617F inhibitor project, murine pro-B, CellTiter-Glo luminescence | CellTiter-Glo ATP luminescence | inhibition, % at 5.6 µM | 1.1% of 220,000 active;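 active = inhibition above a per-campaign cutoff, the mean inhibition of all tested compounds plus 3 SD, cut at about 27% in these data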;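 also: 0% = DMSO wells and 100% = JAK Inhibitor I control wells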
# IEC-6 tox: cytotoxicity in IEC-6 intestinal epithelial cells, primary screen, cytotoxicity control for KLF5 inhibitor project, cell-based, luminescence; 0.78% of 290,000 active; IEC-6 cytotoxicity, luminescence viability; inhibition, % at 5 µM;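 also: 0% = plate median of test compound wells and 100% = cytotoxic reference compound wells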
# IEC-6 cytotox cf: cytotoxic compounds in IEC-6 epithelial cells, confirmation, cytotoxicity control, cell-based, luminescence; 63% of 1,900 active; AID 1907, 2009; shares compounds with IEC-6 tox; inhibition, % at 5 µM; IEC-6 rat intestinal epithelial viability;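 also: 0% = vehicle and 100% = reference cytotoxic drug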
# * marks the source's active call; other numbers are inactive results; · = no result shown. The list is not random: actives were taken first. Their share in the collection is about 2.2%. Rule as the data show it, unless noted: active = inhibition above about 22%; inactive = the rest.
SMILES,b-catenin transl,MT stabilizer,APP transl inh,Ba/F3 V617F tox,BaF3 tox,IEC-6 tox,IEC-6 cytotox cf
Cc1ccc2nc(/C(C#N)=C/c3ccc(-c4ccccc4C(=O)O)o3)[nH]c2c1,·,·,·,·,·,-9,·
COc1ccc(NC(=O)CSc2ccc3nnc(-c4ccccn4)n3n2)cc1OC,·,·,·,·,·,-5,·
NC(=O)Nc1ccc(Nc2ccccc2)cc1,2,·,·,2,0,-1,·
O=C(NCc1ccc(Cl)s1)C1CCC(=O)N(CCc2ccccn2)C1 (stereo not given),·,·,·,·,·,6,·
CCOCCOC(=O)c1[nH]c2c(c1C)C(=O)CC(c1ccccc1)C2 (stereo not given),·,·,·,·,·,91*,76*
CC(C)(C)c1ccc(S(=O)(=O)/N=C2\C=C(NS(=O)(=O)c3ccccc3)C(=O)c3ccccc32)cc1,·,·,·,·,·,-6,·
COC(=O)c1ccc(Nc2c([N+](=O)[O-])c(=O)oc3ccccc23)cc1,0,·,·,-1,1,0,·
Cc1ccc(CNC(=O)c2ccc3c(c2)NC(=O)CS3)cc1,·,·,·,·,·,7,·
Cc1cc(CN2C(=O)c3ccccc3C2=O)no1,-4,14,4,3,2,2,·
CCOc1ccccc1NC(=O)CN1CCC(NC(=O)Nc2ccccc2)CC1,·,·,·,·,·,-3,·
CN(CC(=O)NCc1cccs1)CC(=O)Nc1ccc(F)c(F)c1F,·,·,·,·,·,-2,·
Cc1ccnc(Nc2nc(-c3ccc(O)c(O)c3)cs2)c1,·,·,·,·,·,36*,18
CC(=O)N1CCCc2cc(S(=O)(=O)N3CCCC(C)C3)ccc21 (stereo not given),·,·,·,·,·,4,·
CC1CCCN(C(=O)CSc2ncccn2)C1 (stereo not given),·,·,·,·,·,-4,·
COc1ccccc1N1CC(C)(C)C(=O)N(C(=O)c2ccc(Cl)cc2)C1=S,0,·,·,1,1,0,·
COc1ccc(C2CC(=O)N(C)c3ccccc3S2)cc1 (stereo not given),-2,5,-6,4,-6,24*,9
Cn1cc(CN2CCN(c3ncccn3)CC2)c(-c2cccc(Cl)c2)n1,0,4,-4,-1,2,-3,·
COc1ccc(CCN(C)C(=O)C2CCCN(C3CCN(Cc4ccccc4)CC3)C2)cc1OC (stereo not given),·,·,·,·,·,1,·
Cc1ccc(S(=O)(=O)N2CCC(N3CCN(C)CC3)CC2)cc1Cl,·,·,·,·,·,0,·
CCOC(=O)c1cnc2nc(C)[nH]n2c1=O,·,3,-18,-3,8,0,·
Cc1nn(Cc2ccccc2)c(C)c1/C=N/NC(=O)c1ccccc1O,0,·,·,1,3,5,·
COC(=O)c1cc(C(=O)c2c(C)cc3ccccn23)cc([N+](=O)[O-])c1,·,·,·,·,·,44*,48*
Cc1ccc(S(=O)(=O)N[C@@H](Cc2ccccc2)C(=O)N2CCC[C@@H]2C(=O)O)cc1,·,·,·,·,·,1,·
Cc1ccc(C)c(NC(=O)Cn2nnc(C(=O)NCc3ccco3)c2N)c1,·,·,·,·,·,24*,18
CCOc1ccc(S(=O)(=O)n2cc(F)c(=O)[nH]c2=O)cc1,0,2,4,44*,60*,86*,13
SMILES,b-catenin transl,MT stabilizer,APP transl inh,Ba/F3 V617F tox,BaF3 tox,IEC-6 tox,IEC-6 cytotox cf
COc1cc(-c2noc(C)c2-c2ccc3[nH]ccc3c2)cc(OC)c1OC,·,·,·,·,·,89*,60*
Cc1cc(C(C)(C)C)cc(C)c1C[n+]1ccc2ccccc2c1,·,·,·,·,·,28*,22*
O=C(N/N=C/c1ccc(O)cc1)c1[nH]c2ccc(Br)cc2c1-c1ccccc1,40,15,94*,75*,71*,83*,65*
O=C(NCCCCNC(=O)c1c(F)c(F)c(F)c(F)c1F)c1c(F)c(F)c(F)c(F)c1F,·,2,0,-2,1,1,·
COc1ccc(CNC(=O)Cc2ccc(NC(=O)C3=C(C)OCCS3)cc2)cc1,·,·,·,·,·,65*,43*
Cc1ccc(CNC(=O)CNC(=O)c2ccco2)cc1,·,·,·,·,·,0,·
COc1ccc(-c2csc(-c3ccc(O)cc3)n2)cc1,-1,·,·,64*,47*,50*,44*
CCOCCCNC(=O)c1cc2c(=O)n(CC)c3ccccc3c2s1,·,·,·,·,·,22*,7
C/C(=N\NC(=O)c1c([N+](=O)[O-])c(C)nn1C)c1ccc(NC(=O)C2CCCC2)cc1,·,·,·,·,·,77*,64*
O=C(OCCNc1ccc(C(F)(F)F)cc1[N+](=O)[O-])c1cc2ccccc2oc1=O,0,·,·,-2,-3,1,·
Cc1cc(C(=O)NCc2cc(F)cc3c2OCOC3)nn1C,0,·,·,0,-2,-2,·
CCC1CCC/C1=N\NC(=O)c1ccoc1C (stereo not given),·,·,·,·,·,-2,·
CC1=NN(c2nc3ccccc3[nH]2)C(=O)/C1=C/N(C)C,-1,3,-28,58*,53*,40*,68*
C/C(=N\NC(=O)c1cc(C2CC2)nc2ccccc12)c1ccc(O)cc1O,·,·,·,·,·,51*,43*
O=C(/C=C/c1ccoc1)c1ccccc1O,·,5,-31,-1,5,-3,·
COc1ccc(CNC(=O)c2nc(S(=O)(=O)Cc3ccccc3)ncc2Cl)cc1,·,·,·,·,·,50*,22*
O=C(Nc1ccc(-n2ccc(C(F)(F)F)n2)cc1)Nc1cccc(Cl)c1,3,·,·,54*,63*,23*,48*
COCCn1c(SCC(=O)Nc2nc(C)c(Cl)cc2Cl)nc2ccccc21,-2,1,-9,-2,5,-2,·
O=C(CCn1c(=O)oc2ccccc21)N1CCN(c2ccccc2Cl)CC1,0,44*,-3,13,16,23*,40*
Cc1ccc(NC(=O)CCc2c[nH]c3ccccc23)nc1,·,·,·,·,·,70*,42*
COc1ccc(OC)c(NC(=O)c2nnn(CCc3ccccc3)c2N)c1,·,5,-31,-4,-1,-2,·
COc1ccc(Cl)cc1NC(=O)CN(C)CC(=O)Nc1cc(OC)c(OC)c(OC)c1,·,·,·,·,·,40*,33*
O=[N+]([O-])c1cccnc1S(=O)(=O)c1ccccc1,·,·,·,·,·,41*,9
COc1ccc(CNC(=O)CN(C(=O)CCC(=O)Nc2ccccn2)c2cccc(C)c2C)cc1,·,·,·,·,·,-3,·
Fc1ccc(CSc2ccc3nnc(-c4cccnc4)n3n2)cc1,-1,3,-12,0,2,2,·
CC(=O)c1cccc(N(CC(=O)NC2CCCC2)C(=O)c2csnn2)c1,·,·,·,·,·,2,·
N#Cc1nccnc1S(=O)(=O)c1cccs1,-2,·,·,92*,35*,40*,82*
COCCN(Cc1nc(-c2ccc(-c3ccccc3)cc2)oc1C)C(C)C,·,·,·,·,·,-7,·
C(=N\Nc1nc2ccccc2[nH]1)/c1ccccc1,0,·,-128,0,11,15,·
